Reference: PubChem BioAssay
Inconclusive results are not listed. The source made the active and inactive calls.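 The calls were made as follows, unless noted: active = cell viability at or below a set limit in both duplicate runs, the limit being the all-compound median minus 4 SD (cut at about 23% in these data, passing the limit was not always enough); inconclusive = no clear call, values can overlap the other calls; inactive = the rest.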

Key:
[1] = OD615 S. cerevisiae growth inhibition, permissive medium, pilot counter-assay, permissive growth control for S. cerevisiae lifespan shortening project (AID 705;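 active = growth inhibition above 25% in both replicates, a cutoff set 3 SD above the mean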); settings: OD615, 24 h, at 10 µM, hits give high values
Method in brief: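 System – S. cerevisiae with engineered DeaD lifespan system · Buffer or medium – SC raffinose/galactose permissive medium · Schedule – cells pre-grown 4 h, then 24 h compound exposure, 30 °C humidified · Technique – culture turbidity as optical density at 615 nm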

[2] = Restrictive medium S. cerevisiae growth inhibition, OD615, pilot screen of yeast lifespan reduction project, restrictive growth control (AID 706;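 active = growth inhibition above a set limit, 3 SD over mean compound inhibition, in both replicates, cut at about 43% in these data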;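 also: modified DeaD lifespan yeast strain shifted to restrictive glucose medium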); settings: OD615, 48 h, at 10 µM, hits give high values
Method in brief: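 Material: engineered S. cerevisiae DeaD strain / Medium: glucose-based CSMM-D restrictive medium / Compound: single dose of 10 µM compound final, 0.25% DMSO / Timing: 4 h pre-incubation, 48 h exposure at 30 °C / Technique: OD615 absorbance reading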

[3] = viability gain of MRP-1-high H69AR cells under doxorubicin, pilot screen, MRP-1 activator project, CellTiter-Glo, duplicate (AID 807;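 active = viability increase at or above a cutoff of the median across tested compounds plus 3 SD, cut at about 8.5% in these data, passing the limit was not always enough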;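 also: compound pretreatment 18-22 h then 72 h combined with doxorubicin; 0% = doxorubicin alone and 100% = vehicle without doxorubicin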); settings: H69AR viability with doxorubicin, CellTiter-Glo luminescence; at 10 µM; hits give high values
[4] = growth suppression of beta-catenin knockout HCT116, pilot screen, human colon tumor cells (AID 823); settings: CellTiter-Glo, 60 h, at 10 µM, hits give low values;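 also: 0% = wells killed by 20 µM Hyamine and 100% = untreated DMSO cell wells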
[5] = growth suppression of PTEN-deleted HCT116, pilot screen, cell-based, HCT116 clonal line, CellTiter-Glo (AID 824;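 active = viability at or below 27.92% in each of two runs, the all-compound median minus 4 SD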;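 also: 0% = 20 µM Hyamine control and 100% = vehicle cell control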); settings: 60 h, at 10 µM, hits give low values
[6] = inhibitors of the yeast RAM network, pilot screen, dse1pr::URA3 reporter, 5-FOA selection (AID 869;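 active = inhibition over a set limit, the all-compound mean plus 3 SD, in both replicate runs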;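 also: 0% = DMSO wells with no growth and 100% = 10 µM 1-NA-PP1 with full growth; RAM network block rescues cells from 5-FOA so hits raise OD615 growth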); settings: S. cerevisiae dse1pr::URA3 5-FOA growth, OD615, 2 d; at 10 µM; hits give high values; strain carries analog-sensitive mutant Cbk1 kinase
[7] = RAM signaling pathway blockade in yeast – S. cerevisiae, Pdr1DBD-CYC8 efflux-inhibited sensitized strain, primary screen (AID 1298;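 active = RAM network inhibition above 8.4% in each of two replicates, 3 SD over the compound average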;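 also: 0% = DMSO untreated cells without growth and 100% = 10 µM 1-NA-PP1 full growth; higher means more yeast growth rescued from 5-FOA killing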); settings: S. cerevisiae cbk1-as DSE1-URA3 strain, 5-FOA growth OD615, 2 d; at 50 µM; hits give high values

CC1(C)CC(=O)C2(CC3=C(CC(C)(C)CC3=O)O2)C(=O)C1
inactive: growth inhibition [1] -4.3% | growth inhibition [2] 0.72% | viability increase [3] 0.2% | viability [4] 94.7% | viability [5] 97.1% | inhibition [6] 1.96% | RAM network inhibition [7] 1.77%

O=C(CSc1nc2c(c(=O)n1-c1ccc(F)cc1)SCC2)NCc1ccco1
inactive: growth inhibition [1] 8.53% | growth inhibition [2] 14.1% | viability increase [3] -2.1% | viability [4] 102% | viability [5] 103% | inhibition [6] 1.21% | RAM network inhibition [7] 7.3%

CC1CN(Cc2nc3c(c(=O)n(C)c(=O)n3C)n2Cc2ccccc2)CC(C)O1 (configuration not stated)
inactive: growth inhibition [1] -2.62% | growth inhibition [2] 3.58% | viability increase [3] -0.81% | viability [4] 106% | viability [5] 100% | inhibition [6] 0.15% | RAM network inhibition [7] 2.1%

Cc1ccccc1N1C(=O)c2sc3nc4c(c(=O)n3c2C1=O)CCC4
inactive: growth inhibition [1] 4.62% | growth inhibition [2] 25.2% | viability increase [3] -4.72% | viability [4] 97% | viability [5] 96.8% | inhibition [6] 1.5% | RAM network inhibition [7] 2.56%

Cc1ccc(Cl)cc1N1CCN(C(=O)C2CCC(=O)N2C(C)C)CC1 (configuration not stated)
inactive: growth inhibition [1] -2.15% | growth inhibition [2] -5.95% | viability increase [3] 2.45% | viability [4] 93.6% | viability [5] 85.8% | inhibition [6] -0.505% | RAM network inhibition [7] 5.7%

Cc1noc(NS(=O)(=O)c2ccc(NC(=O)CSc3ncccn3)cc2)c1C
inactive: growth inhibition [1] -3.47% | growth inhibition [2] -2.18% | viability increase [3] -0.58% | viability [4] 109% | viability [5] 95.2% | inhibition [6] 0.615% | RAM network inhibition [7] 1.94%

Cc1nnc(NC(=O)C(C)Sc2nncn2C)s1 (configuration not stated)
inactive: growth inhibition [1] -15.9% | growth inhibition [2] -22.2% | viability increase [3] 3.71% | viability [4] 107% | viability [5] 94.8% | inhibition [6] 1.18% | RAM network inhibition [7] 1.06%

CCCn1nc(NC(=O)CC(C)C)c2cc3ccccc3nc21
inactive: growth inhibition [1] -14.6% | growth inhibition [2] -11.4% | viability increase [3] -5.27% | viability [4] 87.5% | viability [5] 87.3% | inhibition [6] 2.49% | RAM network inhibition [7] 3.01%

CN(C)CCNc1ncnc2c1cnn2-c1ccc(Cl)cc1
inactive: growth inhibition [1] -13.2% | growth inhibition [2] -3.57% | viability increase [3] -7.01% | inhibition [6] 1.62% | RAM network inhibition [7] 3.07%
active: viability [4] 4.33% | viability [5] 4.63%

CC1(C)CC(=O)C(=CN2CCN(C(=O)c3ccco3)CC2)C(=O)C1
inactive: growth inhibition [1] -20.6% | growth inhibition [2] -9.23% | viability increase [3] 0.72% | viability [4] 100% | viability [5] 90.3% | inhibition [6] 2.93% | RAM network inhibition [7] 3.19%

CCOCCn1c(SCC(=O)OCc2ccccc2)nc2c1c(=O)[nH]c(=O)n2C
inactive: growth inhibition [1] -13.7% | growth inhibition [2] -14.2% | viability increase [3] -0.57% | viability [4] 104% | viability [5] 101% | inhibition [6] 0.495% | RAM network inhibition [7] 3.42%

CCOc1ccc(OCC)c(Nc2cc(C)nc3nc(C)nn23)c1
inactive: growth inhibition [1] -13.3% | growth inhibition [2] -2.15% | viability increase [3] -6.5% | viability [4] 53.1% | viability [5] 46.6% | inhibition [6] 0.055% | RAM network inhibition [7] 6.18%

Cc1ccc2nc(-c3ccccc3)cc(C(=O)O)c2c1
inactive: growth inhibition [1] -9.89% | growth inhibition [2] 8.96% | viability increase [3] -2.12% | viability [4] 95.3% | viability [5] 87.8% | inhibition [6] 1.46% | RAM network inhibition [7] 3.9%

CC1(C)CC(=O)C=C(NCc2cccnc2)C1
inactive: growth inhibition [1] -4.83% | growth inhibition [2] -11.8% | viability increase [3] -1.4% | viability [4] 92.2% | viability [5] 94.9% | inhibition [6] -0.505% | RAM network inhibition [7] 1.01%

CC(=O)SCCC(=O)N1C(C)CCCC1C(=O)O (configuration not stated)
inactive: growth inhibition [1] -1.05% | growth inhibition [2] -7.75% | viability increase [3] -0.97% | viability [4] 95.9% | viability [5] 102% | inhibition [6] 0.62% | RAM network inhibition [7] 5.78%

Cn1c(=O)c2c(nc(SCCNS(=O)(=O)c3ccccc3)n2C)n(C)c1=O
inactive: growth inhibition [1] -20.6% | growth inhibition [2] -16.3% | viability increase [3] -3.87% | viability [4] 101% | viability [5] 99% | inhibition [6] 1.46% | RAM network inhibition [7] 7.66%

Cc1oc2c(O)c(O)ccc2c(=O)c1-c1ccccc1
inactive: growth inhibition [1] -4.7% | growth inhibition [2] 1.24% | viability increase [3] 3.12% | viability [4] 95.1% | viability [5] 90.3% | inhibition [6] -0.32% | RAM network inhibition [7] -0.2%

CCN1CCCC1CNC(=O)Cn1cc2c(n1)CCC(C)C2 (configuration not stated)
inactive: growth inhibition [1] -3.58% | growth inhibition [2] 0.66% | viability increase [3] -1.37% | viability [4] 91.7% | viability [5] 100% | inhibition [6] 0.72% | RAM network inhibition [7] 1.7%

COc1ccc(C(=O)N2CCC(C(=O)Nc3cccc(C)c3)CC2)cc1OC
inactive: growth inhibition [1] -0.875% | growth inhibition [2] -15.3% | viability increase [3] -2.37% | viability [4] 106% | viability [5] 96.7% | inhibition [6] 0.29% | RAM network inhibition [7] 2.75%

CCOC(=O)c1sc(/N=C/N(C)C)c(C(=O)OCC)c1C
inactive: growth inhibition [1] -5.24% | growth inhibition [2] 0.92% | viability increase [3] -3.82% | viability [4] 95.3% | viability [5] 90.4% | inhibition [6] 1.98% | RAM network inhibition [7] 7.56%

COC(=O)c1ccc(-c2nc(-c3ccc(Br)o3)no2)cc1
inactive: growth inhibition [1] -14% | growth inhibition [2] -20.4% | viability increase [3] 3.93% | viability [4] 103% | viability [5] 87.4% | inhibition [6] 2.63% | RAM network inhibition [7] 1.84%

Cc1ccc(-c2nc(-c3ccccc3)no2)c(Cl)c1
inactive: growth inhibition [1] -6.6% | growth inhibition [2] -11.1% | viability increase [3] -4.72% | viability [4] 78.9% | viability [5] 78% | inhibition [6] 3.96% | RAM network inhibition [7] 3.45%

Cc1nc(Sc2nnnn2-c2ccccc2)c(C#N)c(C)c1C
inactive: growth inhibition [1] -13.8% | growth inhibition [2] -9.12% | viability increase [3] -2.52% | viability [4] 108% | viability [5] 97% | inhibition [6] 2.97% | RAM network inhibition [7] 9.98%

Cc1ccc2oc(=O)n(CC(=O)O)c2c1
inactive: growth inhibition [1] -6.32% | growth inhibition [2] 5.35% | viability increase [3] -0.21% | viability [4] 98.6% | viability [5] 93.7% | inhibition [6] 1.27% | RAM network inhibition [7] -1.2%

CSc1nnc2n(-c3ccc(C)cc3)c(=O)c3c4c(sc3n12)COC(C(C)C)C4 (configuration not stated)
inactive: growth inhibition [1] -18.2% | growth inhibition [2] -3.12% | viability increase [3] -4.07% | viability [4] 37.3% | viability [5] 31.6% | inhibition [6] -0.285% | RAM network inhibition [7] 7.91%

COc1ccccc1NC(=O)CSc1nnc(-c2ccco2)n1Cc1ccco1
inactive: growth inhibition [1] 1.41% | growth inhibition [2] 1.92% | viability increase [3] -3.34% | viability [4] 92.8% | viability [5] 90.5% | inhibition [6] 1.39% | RAM network inhibition [7] 1%

O=C(NC(C(=O)c1ccccc1)N1CCOCC1)c1ccccc1 (configuration not stated)
inactive: growth inhibition [1] -2.93% | growth inhibition [2] 13.8% | viability increase [3] -2.37% | viability [4] 99.3% | viability [5] 101% | inhibition [6] 1.61% | RAM network inhibition [7] 1.98%

O=C(CN1CCOc2ccccc21)N1CCN(c2cccc(Cl)c2)CC1
inactive: growth inhibition [1] 6% | growth inhibition [2] 18.6% | viability increase [3] -4.17% | viability [4] 84.1% | viability [5] 84.4% | inhibition [6] 2.77% | RAM network inhibition [7] 4.14%

CCOC(=O)N(C)OC(=O)Nc1ccc(Cl)c(Cl)c1
inactive: growth inhibition [1] -17.1% | growth inhibition [2] -20.5% | viability increase [3] -0.16% | viability [4] 95.6% | viability [5] 90.8% | inhibition [6] 0.52% | RAM network inhibition [7] 5.93%

CC(=O)Nc1ccc(S(=O)(=O)N2CCN(c3cc(C)ccc3C)CC2)cc1
inactive: growth inhibition [1] -14.3% | growth inhibition [2] -36% | viability increase [3] -0.32% | viability [4] 85.7% | viability [5] 79.3% | inhibition [6] 3.58% | RAM network inhibition [7] 0.1%

Cc1cc(C)cc(OCCCCCNCCO)c1
inactive: growth inhibition [1] -8.19% | growth inhibition [2] -14.7% | viability increase [3] -3.03% | viability [4] 87.6% | viability [5] 86.5% | inhibition [6] 2.79% | RAM network inhibition [7] 2.47%

OC(COc1ccccc1)Cn1cc(Br)cn1 (configuration not stated)
inactive: growth inhibition [1] -3.63% | growth inhibition [2] -8.39% | viability increase [3] -0.64% | viability [4] 106% | viability [5] 96.1% | inhibition [6] 1.23% | RAM network inhibition [7] 0.93%

O=C1CCC/C1=c1\s/c(=C\c2cccnc2)c(=O)n1-c1ccccc1
inactive: growth inhibition [1] -9.13% | growth inhibition [2] -8.32% | viability increase [3] -5.83% | viability [4] 103% | viability [5] 89.6% | inhibition [6] 0.465% | RAM network inhibition [7] 7.11%

Cc1cc(C)cc(N(CC(=O)NCC2CCCO2)S(=O)(=O)c2c(C)noc2C)c1 (configuration not stated)
inactive: growth inhibition [1] -12.5% | growth inhibition [2] -8.86% | viability increase [3] -1.25% | viability [4] 102% | viability [5] 90.5% | inhibition [6] 2.89% | RAM network inhibition [7] 1.84%

O=C(Cn1cnc2c(nnn2Cc2ccc(Cl)cc2)c1=O)N1CCN(c2ccccc2)CC1
inactive: growth inhibition [1] -7.16% | growth inhibition [2] -12.6% | viability increase [3] 3.63% | viability [4] 82.3% | viability [5] 80.5% | inhibition [6] 1.98% | RAM network inhibition [7] 6.43%

COc1ccc(NC(=O)CN2C(=O)CC(C)(C)S(=O)(=O)c3ccccc32)cc1
inactive: growth inhibition [1] -4.11% | growth inhibition [2] 2.55% | viability increase [3] 0.92% | viability [4] 104% | viability [5] 96.7% | inhibition [6] 1.35% | RAM network inhibition [7] 2.45%
